We go through nine compounds from ChEMBL document CHEMBL4480447, “Acrotrione: An Oxidized Xanthene from the Roots of Acronychia pubescens” (J Nat Prod, 2019).

Data set [1] has as its system Plasmodium falciparum. Kind of data set: Antiplasmodial activity against drug-sensitive Plasmodium falciparum 3D7 ring stage forms assessed as inhibition of parasite growth after 72 hrs by DAPI staining-based confocal microscopic analysis. It is filed as functional, organism-based. As to conditions: 3D7, 72 h.
Data set [2] concerns Plasmodium falciparum. Kind of data set: Antiplasmodial activity against drug-resistant Plasmodium falciparum Dd2 ring stage forms assessed as inhibition of parasite growth after 72 hrs by DAPI staining-based confocal microscopic analysis. It counts as functional, organism-based. The conditions noted are these: Dd2, 72 h. A digest of the protocol:
(§1)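 Compounds from 10 mM DMSO stocks, 16-point dose-response, 40 μM to 0.4 nM final. Incubation 72 h at 37 °C, 90% N2/5% CO2/5% O2. DAPI stain, confocal imaging. Percent inhibition normalized to puromycin 5 μM and 0.4% DMSO controls; IC50 by four-parameter logistic fit.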

The nature of data set [3]: Cytotoxicity against HEK293 cells assessed as growth inhibition after 72 hrs by resazurin dye-based fluorescence assay relative to control. The arrangement: concentration or dose not given beside the values. It is filed as cell-based. As to conditions: human, read-out: GI. A digest of the protocol: (§2)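 HEK293 cells kept in DMEM with 10% FBS. Exposed to compound for 72 h at 37 °C, 5% CO2; 16-point dose-response, 40 μM to 0.4 nM final, three concentrations per log, from 10 mM DMSO stocks. Medium then replaced with 44 μM resazurin; fluorescence read after 5−6 h (ex/em 530/595 nm). Data normalized to puromycin (5 μM) and 0.4% DMSO controls; IC50 from four-parameter logistic fit.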
On the technique in general: Resazurin is reduced to fluorescent resorufin, in cell work by metabolically active cells.

Data set [4] is described as follows: Selectivity ratio of IC50 for Plasmodium falciparum Dd2 ring stage forms to IC50 for Plasmodium falciparum 3D7 ring stage forms. It is filed as functional. In a few lines: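 Sixteen-point dose-response, 40 μM to 0.4 nM final. Fit is four-parameter logistic on percent inhibition normalized to puromycin (5 μM) and 0.4% DMSO. Ratio is Dd2 IC50 over 3D7 IC50.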

Data set [5] deals with Plasmodium falciparum. Kind of data set: Antiplasmodial activity against drug-sensitive Plasmodium falciparum 3D7 ring stage forms assessed as inhibition of parasite growth at 40 uM after 72 hrs by DAPI staining-based confocal microscopic analysis. As to conditions: 3D7, 72 h, read-out: GI. It is filed as functional. In a few lines:
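Exposed to compound for 72 h at 37 °C under 90% N2/5% CO2/5% O2. DAPI staining followed by confocal imaging. Percent inhibition normalized to puromycin (5 μM) and 0.4% DMSO controls.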

Data set [6] relates to Plasmodium falciparum. Briefly: Antiplasmodial activity against drug-resistant Plasmodium falciparum Dd2 ring stage forms assessed as inhibition of parasite growth at 40 uM after 72 hrs by DAPI staining-based confocal microscopic analysis. It counts as functional. As to conditions: Dd2, 72 h, read-out: GI. In a few lines: as §1
A further data set deals with HEK293. Kind of data set: Cytotoxicity against HEK293 cells after 72 hrs by resazurin dye-based fluorescence assay. It counts as cell-based. As to conditions: Homo sapiens, HEK293, 72 h. A digest of the protocol: as §2
The nature of data set [7]: Selectivity index, ratio of IC50 for HEK293 cells to IC50 for drug-sensitive Plasmodium falciparum 3D7 ring stage forms. It is filed as toxicity. The conditions noted are these: human; read-out: Ratio IC50.

As to `COc1c(CC=C(C)C)c2c(c(O)c1C(C)=O)[C@H](CC(C)C)[C@H]1C(=O)C(C(C)=O)=C3O[C@@H](C(C)(C)O)C[C@@]3(O)[C@@]1(O)O2`, the IC50 in the data set on Plasmodium falciparum [1] is 2700 nM; in the data set with Plasmodium falciparum [2], 4700 nM. Also, the inhibition at 72 h in data set [3] worked out at 80.7%. Further, in data set [4], the “Ratio IC50” value was 1.7.
For `COc1c(CC=C(C)C)c(O)cc(O)c1C(C)=O`, in that order: 1800 nM, 3100 nM, 79.1% and 1.7.
`COc1c(CC=C(C)C)c(O)c(C=O)c(O)c1C(C)=O` [ACRONYCULATIN A]: the inhibition of growth at 40 µM was 37.5% in the data set with Plasmodium falciparum [5] and 19.8% with Plasmodium falciparum [6]. In data set [3], the inhibition at 72 h came out at 7.4%.
For the compound `C[C@H]1[C@@H](O)O[C@@H]2O[C@@]3(C)CC[C@H]4[C@H](C)CC[C@@H]1[C@@]24OO3` [ARTENIMOL], in data set [3], the inhibition at 72 h is 41.1%. Also, the “Ratio IC50” value in data set [4] turned out to be 1.8.
For the compound `C[C@H]1[C@H](OC(=O)CCC(=O)O)O[C@@H]2O[C@@]3(C)CC[C@H]4[C@H](C)CC[C@@H]1[C@@]24OO3` [ARTESUNATE], in the data set with Plasmodium falciparum [2], the IC50 was 3.3 nM. Also, in data set [3], the inhibition at 72 h was 62.5%.
With `CCN(CC)CCCC(C)Nc1ccnc2cc(Cl)ccc12` (stereo not drawn) [CHLOROQUINE], the inhibition at 72 h in data set [3] is 53.2%.
Regarding `COc1ccc(C[C@H](N)C(=O)N[C@H]2[C@@H](O)[C@H](n3cnc4c(N(C)C)ncnc43)O[C@@H]2CO)cc1` [PUROMYCIN], the IC50 turned out to be 70.2 nM in the data set with Plasmodium falciparum [1], 74.7 nM in the data set on Plasmodium falciparum [2] and 694 nM in the data set on HEK293. Also, the selectivity ratio in data set [7] is 9.9. For the same compound, the “Ratio IC50” value in data set [4] amounted to 1.1.
Consider `CCc1nc(N)nc(N)c1-c1ccc(Cl)cc1` [PYRIMETHAMINE], for which the IC50 in the data set with Plasmodium falciparum [1] was 7.7 nM. Also, the inhibition at 72 h in data set [3] stood at 52%.
Regarding `COc1ccc2nc3cc(Cl)ccc3c(Nc3cc(CN4CCCC4)c(O)c(CN4CCCC4)c3)c2n1` [PYRONARIDINE], the IC50 in the data set on Plasmodium falciparum [1] was determined as 8.2 nM; in the data set with Plasmodium falciparum [2], 11 nM; with HEK293 it was 1990 nM. For the same compound, the selectivity ratio in data set [7] was 246. In data set [4], the “Ratio IC50” value is 1.3.

Usually IC50 stands for the concentration at which inhibition is half-maximal.
